Measurements: ChEMBL document CHEMBL1649433, “Violacein extracted from Chromobacterium violaceum inhibits Plasmodium growth in vitro and in vivo” (Antimicrob Agents Chemother, 2009)
Calls of active or inactive are those of the source. The calls are words filed in the database; no cut-off is given here.

Key:
Plasmodium falciparum [1] = assay: Antimalarial activity against chloroquine-sensitive Plasmodium falciparum 3D7 infected in erythrocytes after 48 hrs by [3H]hypoxanthine incorporation assay; type: functional, organism-based
How it was run: (§1)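 Erythrocytes infected with P. falciparum at 1% parasitemia, 2% final hematocrit; growth read by [3H]-hypoxanthine incorporation after 48 h at 37°C. Inhibition % = [1 – (CPM treated IE – CPM NE)/(CPM untreated IE – CPM NE)] x 100, untreated IE as 100% growth. Triplicates, at least three times with different batches and cells; concentrations from 0.06 µM upward; IC50 from dose-response.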

Plasmodium falciparum [2] = assay: Antimalarial activity against chloroquine-resistant Plasmodium falciparum S20 infected in erythrocytes after 48 hrs by [3H]hypoxanthine incorporation assay; type: functional, organism-based; how it was run: as §1
Plasmodium chabaudi [3] = assay: Antimalarial activity against nonlethal Plasmodium chabaudi chabaudi AS infected in C57BL/6 mouse assessed as inhibition of parasitemia at 7.5 mg/kg/day, ip administered 1 hr post-infection and measured on day 5 post-infection; type: functional; details: route intraperitoneal
How it was run: (§2)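 C57BL/6 mice (7-10 per group, aged 7-10 weeks, 20 ± 3 g) infected i.p. with 106 IE of P. c. chabaudi AS; given daily i.p. doses of 0.75 to 7.5 mg/kg/day for 11 consecutive days (days 0-10), first dose 1 h p.i. Parasitemia counted daily in Giemsa-stained smears (≥1,000 erythrocytes) until day 12; inhibition relative to untreated mice.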

Plasmodium chabaudi [4] = assay: Antimalarial activity against nonlethal Plasmodium chabaudi chabaudi AS infected in C57BL/6 mouse assessed as inhibition of parasitemia at 7.5 mg/kg/day, ip administered 1 hr post-infection and measured on day 6 post-infection; type: functional; details: route intraperitoneal; how it was run: as §2
Plasmodium chabaudi [5] = assay: Antimalarial activity against nonlethal Plasmodium chabaudi chabaudi AS infected in C57BL/6 mouse assessed as inhibition of parasitemia at 7.5 mg/kg/day, ip administered 1 hr post-infection and measured on day 7 post-infection; type: functional; details: route intraperitoneal; how it was run: as §2
Plasmodium chabaudi [6] = assay: Antimalarial activity against nonlethal Plasmodium chabaudi chabaudi AS infected in C57BL/6 mouse assessed as inhibition of parasitemia at 7.5 mg/kg/day, ip administered 1 hr post-infection and measured on day 8 post-infection; type: functional; details: route intraperitoneal; how it was run: as §2
Plasmodium chabaudi [7] = assay: Antimalarial activity against nonlethal Plasmodium chabaudi chabaudi AS infected in C57BL/6 mouse assessed as inhibition of parasitemia at 3.75 mg/kg/day, ip administered 1 hr post-infection and measured on day 5 post-infection; type: functional; details: route intraperitoneal; how it was run: as §2
Plasmodium chabaudi [8] = assay: Antimalarial activity against nonlethal Plasmodium chabaudi chabaudi AS infected in C57BL/6 mouse assessed as inhibition of parasitemia at 3.75 mg/kg/day, ip administered 1 hr post-infection and measured on day 6 post-infection; type: functional; details: route intraperitoneal; how it was run: as §2
Plasmodium chabaudi [9] = assay: Antimalarial activity against nonlethal Plasmodium chabaudi chabaudi AS infected in C57BL/6 mouse assessed as inhibition of parasitemia at 3.75 mg/kg/day, ip administered 1 hr post-infection and measured on day 7 post-infection; type: functional; details: route intraperitoneal; how it was run: as §2
Plasmodium chabaudi [10] = assay: Antimalarial activity against nonlethal Plasmodium chabaudi chabaudi AS infected in C57BL/6 mouse assessed as inhibition of parasitemia at 3.75 mg/kg/day, ip administered 1 hr post-infection and measured on day 8 post-infection; type: functional; details: route intraperitoneal; how it was run: as §2
Plasmodium chabaudi [11] = assay: Antimalarial activity against nonlethal Plasmodium chabaudi chabaudi AS infected in C57BL/6 mouse assessed as inhibition of parasitemia at 0.75 mg/kg/day, ip administered 1 hr post-infection and measured on day 5 post-infection; type: functional; details: route intraperitoneal; how it was run: as §2
Plasmodium chabaudi [12] = assay: Antimalarial activity against nonlethal Plasmodium chabaudi chabaudi AS infected in C57BL/6 mouse assessed as inhibition of parasitemia at 0.75 mg/kg/day, ip administered 1 hr post-infection and measured on day 6 post-infection; type: functional; details: route intraperitoneal; how it was run: as §2
Plasmodium chabaudi [13] = assay: Antimalarial activity against nonlethal Plasmodium chabaudi chabaudi AS infected in C57BL/6 mouse assessed as inhibition of parasitemia at 0.75 mg/kg/day, ip administered 1 hr post-infection and measured on day 7 post-infection; type: functional; details: route intraperitoneal; how it was run: as §2
Plasmodium chabaudi [14] = assay: Antimalarial activity against nonlethal Plasmodium chabaudi chabaudi AS infected in C57BL/6 mouse assessed as inhibition of parasitemia at 0.75 mg/kg/day, ip administered 1 hr post-infection and measured on day 8 post-infection; type: functional; details: route intraperitoneal; how it was run: as §2
Plasmodium chabaudi [15] = assay: Antimalarial activity against nonlethal Plasmodium chabaudi chabaudi AS infected in C57BL/6 mouse assessed as inhibition of parasitemia at 0.075 mg/kg/day, ip administered 1 hr post-infection and measured on day 5 post-infection; type: functional, organism-based
How it was run: (§3)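 C57BL/6 mice (7-10 per group, 7-10 weeks old, 20 ± 3 g) were infected i.p. with 10^6 P. chabaudi chabaudi AS infected erythrocytes. Violacein was given i.p. daily for 11 days (days 0-10), starting 1 h post-infection. Parasitemia was counted daily on Giemsa-stained smears (≥1,000 erythrocytes) and inhibition was calculated against untreated infected mice.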

Plasmodium chabaudi [16] = assay: Antimalarial activity against nonlethal Plasmodium chabaudi chabaudi AS infected in C57BL/6 mouse assessed as inhibition of parasitemia at 0.075 mg/kg/day, ip administered 1 hr post-infection and measured on day 6 post-infection; type: functional, organism-based; how it was run: as §3
Plasmodium chabaudi [17] = assay: Antimalarial activity against nonlethal Plasmodium chabaudi chabaudi AS infected in C57BL/6 mouse assessed as inhibition of parasitemia at 0.075 mg/kg/day, ip administered 1 hr post-infection and measured on day 7 post-infection; type: functional, organism-based; how it was run: as §3
Plasmodium chabaudi [18] = assay: Antimalarial activity against nonlethal Plasmodium chabaudi chabaudi AS infected in C57BL/6 mouse assessed as inhibition of parasitemia at 0.075 mg/kg/day, ip administered 1 hr post-infection and measured on day 8 post-infection; type: functional; details: route intraperitoneal
Plasmodium chabaudi [19] = assay: Antimalarial activity against lethal Plasmodium chabaudi chabaudi AJ infected in C57BL/6 mouse assessed as mouse survival rate at 7.5 mg/kg/day, ip administered 1 hr post-infection and measured on day 9 post-infection; type: functional; details: route intraperitoneal
How it was run: (§4)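 C57BL/6 mice, groups of 10, aged 7-10 weeks, 20 ± 3 g, infected i.p. with 106 IE of lethal P. c. chabaudi AJ; 7.5 mg/kg/day given i.p. for 11 consecutive days (days 0-10 p.i.), first dose 1 h p.i.; survival followed daily versus untreated mice; Log-Rank test.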

Plasmodium chabaudi [20] = assay: Antimalarial activity against lethal Plasmodium chabaudi chabaudi AJ infected in C57BL/6 mouse assessed as mouse survival rate at 7.5 mg/kg/day, ip administered 1 hr post-infection and measured on day 14 post-infection; type: functional; details: route intraperitoneal; how it was run: as §4
Plasmodium chabaudi [21] = assay: Antimalarial activity against lethal Plasmodium chabaudi chabaudi AJ infected in C57BL/6 mouse assessed as mouse survival rate at 7.5 mg/kg/day, ip administered 1 hr post-infection and measured on day 16 post-infection; type: functional; details: route intraperitoneal; how it was run: as §4
[22] = Toxicity in erythrocytes assessed as red blood cell density at 14 uM after 48 hrs; type: cell-based; details: erythrocyte
How it was run: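 Uninfected erythrocytes were cultured 48 h at 37°C with a range of violacein concentrations. Cells were counted in a Neubauer chamber. RBC density was expressed as % of the drug-free control: (RBC/mL with violacein ÷ RBC/mL without) × 100. Results are means of triplicates ± SD, with Mann-Whitney U test for significance.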

Plasmodium falciparum [23] = assay: Antimalarial activity against Plasmodium falciparum young blood forms (0 to 24 hrs ring stage) infected in erythrocytes after 24 hrs by [3H]hypoxanthine incorporation assay; type: functional, organism-based
How it was run: (§5)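 Synchronized (±6 h) P. falciparum 3D7 blood stages were prepared by repeated 5% sorbitol treatment. Rings (0-24 h) or trophozoites/schizonts (24-48 h) were used at 1% parasitemia and 2% final hematocrit, exposed to violacein for 24 h, and growth was read by [3H]-hypoxanthine incorporation. Inhibition % = [1 − (CPM treated − CPM uninfected RBC)/(CPM untreated − CPM uninfected RBC)] × 100. Runs were in triplicate.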

Plasmodium falciparum [24] = assay: Antimalarial activity against Plasmodium falciparum mature blood forms (24 to 48 hrs ring stage) infected in erythrocytes after 24 hrs by [3H]hypoxanthine incorporation assay; type: functional, organism-based; details: in the assay text read “trophozoites and schizonts stage” for “ring stage”; how it was run: as §5
Plasmodium chabaudi [25] = assay: Antimalarial activity against nonlethal Plasmodium chabaudi chabaudi AS infected in C57BL/6 mouse assessed inhibition of parasitemia at 7.5 mg/kg/day, ip for 10 days followed by compound withdrawal and measured on day 16 post-infection; type: functional; details: route intraperitoneal
How it was run: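 Mice infected i.p. with 106 P. c. chabaudi AS IE; 7.5 mg/kg/day given i.p. for 11 days (0-10 p.i.) from 1 h p.i., then withdrawn. Parasitemia followed in Giemsa-stained smears until day 22 p.i. versus untreated mice; Mann-Whitney U test.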

Plasmodium chabaudi [26] = assay: Antimalarial activity against nonlethal Plasmodium chabaudi chabaudi AS infected in C57BL/6 mouse assessed as inhibition of parasitemia at 7.5 mg/kg/day, ip administered 5 days post-infection and measured on day 7 post-infection; type: functional; details: route intraperitoneal
How it was run: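 Mice infected i.p. with 106 P. c. chabaudi AS IE; 7.5 mg/kg/day given i.p. daily from day 5 p.i. (16% parasitemia) to day 10 (6 days). Parasitemia counted daily in Giemsa-stained smears (≥1,000 erythrocytes) versus untreated mice; Mann-Whitney U test.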

Work on O=C1NC(c2c[nH]c3ccc(O)cc23)=C/C1=C1\C(=O)Nc2ccccc21 [VIOLACEIN] yielded an IC50 (Plasmodium falciparum [1]) of 850 nM, an IC50 (Plasmodium falciparum [2]) of 630 nM and an inhibition in vivo at 7.5 mg/kg/day (Plasmodium chabaudi [3]) of 56.5%. The inhibition in vivo at 7.5 mg/kg/day (Plasmodium chabaudi [4]) was 75.4%, the inhibition in vivo at 7.5 mg/kg/day (Plasmodium chabaudi [5]) was 86.9% and the inhibition in vivo at 7.5 mg/kg/day (Plasmodium chabaudi [6]) was 84.7%. For the same compound, the inhibition in vivo at 3.75 mg/kg/day (Plasmodium chabaudi [7]) was 33.2%, the inhibition in vivo at 3.75 mg/kg/day (Plasmodium chabaudi [8]) was 64.9% and the inhibition in vivo at 3.75 mg/kg/day (Plasmodium chabaudi [9]) was 82.1%. It also gave an inhibition in vivo at 3.75 mg/kg/day (Plasmodium chabaudi [10]) of 75.7%, an inhibition in vivo at 0.75 mg/kg/day (Plasmodium chabaudi [11]) of 3.58% and an inhibition in vivo at 0.75 mg/kg/day (Plasmodium chabaudi [12]) of 20.4%. For the same compound, the inhibition in vivo at 0.75 mg/kg/day (Plasmodium chabaudi [13]) was 39.2%, the inhibition in vivo at 0.75 mg/kg/day (Plasmodium chabaudi [14]) was 48.9% and the inhibition (Plasmodium chabaudi [15]) was “inactive”. For the same compound, the inhibition (Plasmodium chabaudi [16]) was “inactive”, the inhibition (Plasmodium chabaudi [17]) was “inactive” and the inhibition in vivo at 0.075 mg/kg/day (Plasmodium chabaudi [18]) was 12%. For the same compound, the survival at 7.5 mg/kg/day (Plasmodium chabaudi [19]) was 10%, the survival at 7.5 mg/kg/day (Plasmodium chabaudi [20]) was 14% and the survival at 7.5 mg/kg/day (Plasmodium chabaudi [21]) was 80%. The Activity [22] was “Toxic”, the inhibition (Plasmodium falciparum [23]) was “Active” and the inhibition (Plasmodium falciparum [24]) was “Active”. For the same compound, the inhibition in vivo at 7.5 mg/kg/day (Plasmodium chabaudi [25]) was 59% and the inhibition in vivo at 7.5 mg/kg/day (Plasmodium chabaudi [26]) was 50.1%.
